Published values pooled from the literature.
Lines come from different studies, so protocols differ.

SMILES | species | medium | route | dose | setting | measurement | result
Cc1cc(-c2nccc3c2ccn3CC(=O)Nc2ccc(-c3cnccn3)cn2)ccn1 | human | plasma | oral | 40 mg | single dose | Cmax | 0.345 µM
O=C(COc1ccc(Cl)cc1)NC12CC(c3nnc([C@H]4C[C@@H](OC(F)(F)F)C4)o3)(C1)C2 | human | plasma | oral | 200 mg | multiple doses, once daily, steady state, healthy volunteers | Cmax | 16.2 µM
COCC(=O)N1CCC[C@H](C(=O)NCc2nc(-c3ccc(C#N)cc3)cs2)C1 |  | Caco-2 |  |  |  | efflux ratio | 2.2
COc1ccc(-c2c(Nc3ccccn3)[nH]c3c(C4=CCCCC4)c(-c4ccccc4)nn3c2=O)cc1 | human | plasma | oral | 400 mg once daily | multiple doses, patients | Cmax | 3200 ng/mL
CCOCC(=O)N1CCC[C@H](C(=O)NCc2nc(-c3ccc(C)nc3)cs2)C1 |  | Caco-2 |  |  |  | efflux ratio | 3.8
CN(C)C(=O)c1cc2cnc(Nc3ccc(-c4ccc5c(=O)cc(N6CCOCC6)oc5c4)cc3)nc2n1C1CCCC1.Cl | BALB/c mouse | plasma | oral | 20 mg/kg |  | Tmax | 54 min
COc1ccc2c(c1)CN(C(=O)CCN1CCC(Cc3ccccc3)CC1)CC[S@@+]2[O-] | male human | plasma | intravenous | 0.15 mg/kg | healthy volunteers | Cmax | 349 ng/mL
CC(C)n1c(C2CCNCC2)nc2c([N+](=O)[O-])c(Br)c(Br)cc21 | human | plasma | oral | 75 mg | patients | Cmax | 60.5 ng/mL
